From ChEMBL document CHEMBL3576850 (J Nat Prod, 2015)
In brackets after ≈: the same amount, converted by molar mass. Activity calls are given as the source filed them. No cut-off for these calls is given here.

Experiments:
[1] = Inhibition of recombinant his-tagged methicillin-resistant Staphylococcus aureus pyruvate kinase expressed in Escherichia coli BL-21(DE3) using PEP as substrate after 5 mins by L-LDH coupled assay
[2] = molecular target: Pyruvate kinase PKM (Homo sapiens) (UniProt P14618); assay: Inhibition of recombinant his-tagged human pyruvate kinase M2 expressed in Escherichia coli BL-21(DE3) using PEP as substrate at 5 uM after 5 mins by L-LDH coupled assay relative to control
Chain of Pyruvate kinase PKM (Homo sapiens) (P14618 2-531 limits assumed): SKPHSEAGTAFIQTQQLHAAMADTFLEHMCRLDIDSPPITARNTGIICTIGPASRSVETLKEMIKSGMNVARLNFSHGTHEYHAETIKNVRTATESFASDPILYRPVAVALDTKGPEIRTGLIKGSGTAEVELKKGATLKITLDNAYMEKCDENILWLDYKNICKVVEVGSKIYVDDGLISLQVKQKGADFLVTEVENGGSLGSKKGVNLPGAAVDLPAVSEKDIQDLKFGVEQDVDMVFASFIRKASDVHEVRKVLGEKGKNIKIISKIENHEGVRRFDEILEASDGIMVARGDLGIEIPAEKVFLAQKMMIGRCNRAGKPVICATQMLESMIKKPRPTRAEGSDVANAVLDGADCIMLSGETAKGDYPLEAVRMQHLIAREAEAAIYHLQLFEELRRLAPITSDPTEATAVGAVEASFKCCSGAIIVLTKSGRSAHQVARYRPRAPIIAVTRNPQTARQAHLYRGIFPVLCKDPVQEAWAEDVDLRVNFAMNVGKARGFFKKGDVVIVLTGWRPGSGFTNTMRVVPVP
Outline: (§1)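 His-tagged human PK isoform in a continuous rabbit muscle L-LDH-coupled assay, read as 340 nm absorbance change. Compounds added from DMSO, final DMSO ≤1%. Three measurements, each in triplicate.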

[3] = molecular target: Pyruvate kinase PKLR (Homo sapiens) (UniProt P30613); assay: Inhibition of recombinant his-tagged human pyruvate kinase L expressed in Escherichia coli BL-21(DE3) using PEP as substrate at 5 uM after 5 mins by L-LDH coupled assay relative to control; outline: as §1
Chain of Pyruvate kinase PKLR (Homo sapiens) (P30613 whole entry, looked up): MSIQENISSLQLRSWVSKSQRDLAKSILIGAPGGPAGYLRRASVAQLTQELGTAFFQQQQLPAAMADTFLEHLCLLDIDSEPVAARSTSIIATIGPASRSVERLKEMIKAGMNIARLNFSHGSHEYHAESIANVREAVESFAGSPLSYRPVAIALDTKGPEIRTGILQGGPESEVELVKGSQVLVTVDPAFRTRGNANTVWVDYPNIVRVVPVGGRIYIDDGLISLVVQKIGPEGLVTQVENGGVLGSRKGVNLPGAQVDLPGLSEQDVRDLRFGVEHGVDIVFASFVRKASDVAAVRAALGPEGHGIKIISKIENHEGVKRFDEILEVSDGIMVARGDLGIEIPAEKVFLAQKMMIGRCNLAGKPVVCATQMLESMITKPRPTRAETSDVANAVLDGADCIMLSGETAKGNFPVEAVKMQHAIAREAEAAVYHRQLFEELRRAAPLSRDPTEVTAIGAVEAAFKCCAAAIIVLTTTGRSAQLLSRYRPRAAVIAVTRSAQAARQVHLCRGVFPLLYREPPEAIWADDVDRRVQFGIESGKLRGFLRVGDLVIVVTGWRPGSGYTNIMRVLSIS

[4] = molecular target: Pyruvate kinase PKM (Homo sapiens) (UniProt P14618); assay: Inhibition of recombinant his-tagged human pyruvate kinase M1 expressed in Escherichia coli BL-21(DE3) using PEP as substrate at 5 uM after 5 mins by L-LDH coupled assay relative to control; outline: as §1
[5] = molecular target: Pyruvate kinase PKLR (Homo sapiens) (UniProt P30613); assay: Inhibition of recombinant his-tagged human pyruvate kinase R expressed in Escherichia coli BL-21(DE3) using PEP as substrate at 5 uM after 5 mins by L-LDH coupled assay relative to control; outline: as §1
[6] = molecular target: Pyruvate kinase PKM (Homo sapiens) (UniProt P14618); assay: Inhibition of recombinant his-tagged human pyruvate kinase M2 expressed in Escherichia coli BL-21(DE3) using PEP as substrate at 10 uM after 5 mins by L-LDH coupled assay relative to control; outline: as §1
[7] = molecular target: Pyruvate kinase PKLR (Homo sapiens) (UniProt P30613); assay: Inhibition of recombinant his-tagged human pyruvate kinase R expressed in Escherichia coli BL-21(DE3) using PEP as substrate at 10 uM after 5 mins by L-LDH coupled assay relative to control; outline: as §1
[8] = molecular target: Pyruvate kinase PKM (Homo sapiens) (UniProt P14618); assay: Inhibition of recombinant his-tagged human pyruvate kinase M1 expressed in Escherichia coli BL-21(DE3) using PEP as substrate at 10 uM after 5 mins by L-LDH coupled assay relative to control; outline: as §1
[9] = molecular target: Pyruvate kinase PKLR (Homo sapiens) (UniProt P30613); assay: Inhibition of recombinant his-tagged human pyruvate kinase L expressed in Escherichia coli BL-21(DE3) using PEP as substrate at 10 uM after 5 mins by L-LDH coupled assay relative to control; outline: as §1
Staphylococcus aureus [10] = assay: Antibacterial activity against methicillin-resistant Staphylococcus aureus 252 by 2-fold serial broth microdilution method; assay type: functional
Staphylococcus aureus [11] = assay: Antibacterial activity against methicillin-susceptible Staphylococcus aureus RN4220 by 2-fold serial broth microdilution method; assay type: functional

SMILES | IC50 [1] [nM] | inhibition [2] [%] | inhibition [3] [%] | inhibition [4] [%] | inhibition [5] [%] | inhibition [6] | inhibition [7] | inhibition [8] | inhibition [9] | MIC (Staphylococcus aureus [10]) [µg/mL] | MIC (Staphylococcus aureus [11]) [µg/mL]
O=C(c1nc(-c2c[nH]c3cc(Cl)ccc23)c[nH]1)c1c[nH]c2cc(Cl)ccc12 | 1.5 | 0 | < 40 | 0 | < 40 | – | – | – | – | – | –
O=C(c1nc(-c2c[nH]c3c(Cl)cccc23)c[nH]1)c1c[nH]c2c(Cl)cccc12 | 26000 | – | – | – | – | inactive | inactive | inactive | inactive | – | –
O=C(c1nc(-c2c[nH]c3cc(I)ccc23)c[nH]1)c1c[nH]c2cc(I)ccc12 | 3.3 | 0 | < 40 | 0 | < 40 | – | – | – | – | – | –
O=C(c1ncc(-c2c[nH]c3cc(Br)ccc23)[nH]1)c1c[nH]c2cc(Br)ccc12 | – | 0 | < 40 | 0 | < 40 | – | – | – | – | – | –
O=C1NC[C@@H](c2c[nH]c3cc(Br)ccc23)N[C@H]1c1c[nH]c2cc(Br)ccc12 (relative stereo) [CIS-3,4-DIHYDROHAMACANTHIN B] | 16 | – | – | – | – | – | – | – | – | 12.5 (≈ 25.6 µM) | 6.25 (≈ 12.8 µM)
O=C(c1nc(-c2c[nH]c3ccc(Br)cc23)c[nH]1)c1c[nH]c2ccc(Br)cc12 | 6.4 | 0 | < 40 | 0 | < 40 | – | – | – | – | – | –
O=C(c1nc(-c2c[nH]c3cc(F)ccc23)c[nH]1)c1c[nH]c2cc(F)ccc12 | 24 | – | – | – | – | inactive | inactive | inactive | inactive | – | –
O=C(c1nc(-c2c[nH]c3ccccc23)c[nH]1)c1c[nH]c2ccccc12 | – | – | – | – | – | inactive | inactive | inactive | inactive | – | –
